Measured values: ChEMBL document CHEMBL2331224 (J Med Chem, 2013)
The source made the active and inactive calls. The rule behind the calls is not given here.

Columns and labels:
[1] = system: Mus musculus; assay: Toxicity against KKAy mouse assessed as plasma triglyceride level at 10 mg/kg/day, po for 14 days (reference value: 122.4 +/- 11.0 mg/dL); assay type: organism-based; set-up: route oral; details: in vivo, 336 h
[2] = system: Mus musculus; assay: Toxicity against KKAy mouse assessed as plasma ALT level at 10 mg/kg/day, po for 14 days (reference value: 17.6 +/- 0.9 IU); assay type: organism-based; set-up: route oral; details: in vivo, 336 h
[3] = system: Rattus norvegicus; assay: Toxicity in Sprague-Dawley rat assessed as change in body weight at 30 mg/kg, po for 28 days; assay type: organism-based; set-up: dose 30 mg/kg, route oral; details: in vivo, 672 h
Outline: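 Male and female SD rats, four weeks old on arrival, two per cage. Oral 30 mg/kg/day or vehicle (1% ethanol/0.5% CMC in water, 5 mL/kg) for 28 days, body weight recorded daily. After overnight fasting and isoflurane anaesthesia, liver, brain, kidney, spleen and testis were weighed, and serum was collected (2000g, 10 min, 4 °C) for blood chemistry.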

[4] = target: T1, Retinoic acid receptor gamma (Homo sapiens) (UniProt P13631); assay: Transactivation of RARgamma (unknown origin) by luciferase reporter gene assay relative to All-trans retinoic acid
T1 sequence (whole entry): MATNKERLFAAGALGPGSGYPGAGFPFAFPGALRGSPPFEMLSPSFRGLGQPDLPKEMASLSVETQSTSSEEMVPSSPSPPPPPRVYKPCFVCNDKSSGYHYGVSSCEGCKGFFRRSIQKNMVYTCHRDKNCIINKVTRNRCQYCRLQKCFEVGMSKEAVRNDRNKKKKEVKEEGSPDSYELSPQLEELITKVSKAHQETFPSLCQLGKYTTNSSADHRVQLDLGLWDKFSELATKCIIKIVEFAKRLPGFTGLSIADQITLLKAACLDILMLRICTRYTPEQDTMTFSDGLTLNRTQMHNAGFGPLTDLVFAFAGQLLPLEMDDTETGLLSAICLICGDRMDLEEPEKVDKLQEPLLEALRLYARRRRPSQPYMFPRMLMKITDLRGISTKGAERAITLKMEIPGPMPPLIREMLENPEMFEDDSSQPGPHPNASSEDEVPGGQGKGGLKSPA

[5] = target: T2, Retinoic acid receptor RXR-alpha (Homo sapiens) (UniProt P19793); assay: Transactivation of RXRalpha (unknown origin) expressed in COS1 cells at 0.1 uM after 18 hrs by luciferase reporter gene assay relative to bexarotene; assay type: cell-based; details: COS-1
T2 sequence (whole entry): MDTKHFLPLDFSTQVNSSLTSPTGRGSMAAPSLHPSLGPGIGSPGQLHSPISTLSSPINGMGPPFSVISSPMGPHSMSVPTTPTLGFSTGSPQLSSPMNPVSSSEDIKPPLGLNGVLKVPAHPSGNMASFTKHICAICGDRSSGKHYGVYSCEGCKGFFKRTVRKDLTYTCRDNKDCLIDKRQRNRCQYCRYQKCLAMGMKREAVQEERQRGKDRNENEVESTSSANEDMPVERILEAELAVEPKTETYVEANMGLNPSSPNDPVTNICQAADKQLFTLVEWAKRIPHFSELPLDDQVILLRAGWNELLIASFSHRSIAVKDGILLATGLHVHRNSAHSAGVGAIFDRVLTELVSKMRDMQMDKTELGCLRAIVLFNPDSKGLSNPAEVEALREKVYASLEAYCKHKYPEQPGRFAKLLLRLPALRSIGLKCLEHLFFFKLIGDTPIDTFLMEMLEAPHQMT
Outline: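 COS-1 cells in DMEM with 10% FBS at 37 °C, 5% CO2, transfected with RXRα, an RXR-response-element luciferase reporter and a SEAP background vector. Cells were seeded at about 2.0 × 10⁴ per well with compound (DMSO below 1%) for 18 h. Luciferase was normalized to SEAP and expressed relative to 1 μM reference RXR full agonist as 100%. EC50 came from full dose-response curves. Triplicates, at least three experiments.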

Activity [4]: Active
Efficacy [5]: 21%
Structure (SMILES): Cc1cc2c(cc1-n1c(C(F)(F)F)nc3cc(C(=O)O)ccc31)C(C)(C)CCC2(C)C
Activity [1]: 185 mg/dL
Activity [2]: 17.3 IU
Activity [3]: Non-toxic
